Source: ChEMBL document CHEMBL4138261, “SAR Studies of Indole-5-propanoic Acid Derivatives To Develop Novel GPR40 Agonists” (ACS Med Chem Lett, 2017)
The source made the active and inactive calls.

Columns and labels:
[1] = biological target: T1, Peroxisome proliferator-activated receptor gamma (Homo sapiens) (UniProt P37231); experiment: Transactivation of human PPARgamma expressed in CHO cells at 10 uM after 24 hrs by luciferase reporter gene assay relative to rosiglitazone; format: cell-based
T1 sequence (whole entry): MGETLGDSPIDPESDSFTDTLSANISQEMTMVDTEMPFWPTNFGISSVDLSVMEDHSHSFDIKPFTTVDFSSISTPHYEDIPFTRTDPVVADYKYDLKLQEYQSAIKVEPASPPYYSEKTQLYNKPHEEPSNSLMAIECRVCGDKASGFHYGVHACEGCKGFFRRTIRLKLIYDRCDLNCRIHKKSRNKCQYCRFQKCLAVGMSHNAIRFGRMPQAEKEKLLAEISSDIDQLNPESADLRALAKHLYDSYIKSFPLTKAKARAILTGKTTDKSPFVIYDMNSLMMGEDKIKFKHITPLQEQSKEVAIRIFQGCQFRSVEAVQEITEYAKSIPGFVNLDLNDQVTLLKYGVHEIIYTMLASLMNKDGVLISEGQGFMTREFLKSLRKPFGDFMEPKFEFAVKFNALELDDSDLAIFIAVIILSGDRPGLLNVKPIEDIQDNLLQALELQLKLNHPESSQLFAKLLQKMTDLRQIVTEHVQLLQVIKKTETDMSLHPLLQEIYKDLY
Procedure, shortened: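 Luciferase reporter transactivation assay for PPARγ; compounds tested at 10 μM; activity expressed as percent of 1 μM rosiglitazone; no activity defined as >25 μM.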

[2] = biological target: Free fatty acid receptor 1 (Homo sapiens, UniProt O14842); experiment: Agonist activity at human GPR40 expressed in CHO cells after 24 hrs by NFAT-luciferase reporter gene assay; format: functional, cell-based
Chain of Free fatty acid receptor 1 (O14842 whole entry): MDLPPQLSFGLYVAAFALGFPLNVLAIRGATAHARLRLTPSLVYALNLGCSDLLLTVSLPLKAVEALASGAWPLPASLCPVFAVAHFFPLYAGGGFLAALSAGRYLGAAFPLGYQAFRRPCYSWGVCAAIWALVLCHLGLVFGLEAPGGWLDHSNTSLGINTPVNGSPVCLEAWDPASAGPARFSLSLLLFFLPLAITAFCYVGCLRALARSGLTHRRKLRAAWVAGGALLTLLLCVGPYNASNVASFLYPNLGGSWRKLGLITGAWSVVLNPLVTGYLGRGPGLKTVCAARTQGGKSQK

[3] = Intrinsic clearance in CD-1 mouse liver microsomes at 1 uM after 30 mins in presence of NADPH by UPLC-MS analysis; format: ADME, microsome; settings: 0.5 h
Procedure, shortened: (§1)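 Liver microsomal stability; intrinsic clearance reported in μL/min/mg.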

[4] = biological target: Free fatty acid receptor 1 (Mus musculus) (UniProt Q76JU9); experiment: Agonist activity at GPR40 in mouse MIN6 cells assessed as increase in 17 mM glucose-stimulated insulin secretion at 1 and 10 uM after 2 hrs by ELISA relative to glucose; format: functional, cell-based
Chain of Free fatty acid receptor 1 (Mus musculus) (Q76JU9 whole entry): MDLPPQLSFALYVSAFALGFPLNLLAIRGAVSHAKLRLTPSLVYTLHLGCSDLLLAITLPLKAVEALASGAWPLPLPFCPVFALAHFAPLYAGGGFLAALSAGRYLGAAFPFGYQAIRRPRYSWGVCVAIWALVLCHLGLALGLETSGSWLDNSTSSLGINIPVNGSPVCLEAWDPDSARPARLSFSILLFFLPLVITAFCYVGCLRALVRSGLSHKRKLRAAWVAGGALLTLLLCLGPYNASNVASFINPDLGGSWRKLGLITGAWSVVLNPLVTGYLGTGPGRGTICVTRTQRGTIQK
Procedure, shortened: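 GSIS in MIN6 insulinoma cells stimulated with 17 mM glucose; insulin secretion compared with 17 mM glucose alone by Student's test (*p ≤ 0.05, **p ≤ 0.025, ***p ≤ 0.01).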

[5] = Intrinsic clearance in human liver microsomes at 1 uM after 30 mins in presence of NADPH by UPLC-MS analysis; format: ADME, microsome; settings: 0.5 h; procedure, shortened: as §1
[6] = biological target: T2, Peroxisome proliferator-activated receptor gamma (Homo sapiens, UniProt P37231); experiment: Transactivation of human PPARgamma expressed in CHO cells after 24 hrs by luciferase reporter gene assay; format: cell-based
T2 sequence (P37231 whole entry): T1 sequence (whole entry)

Row | Compound | Activity [1] [%] | EC50 [2] [µM] | further results
1 | CCc1ccccc1-c1cc2cc(CCC(=O)O)ccc2[nH]1 | 7 | 1.8 | 
2 | O=C(O)CCc1ccc2[nH]c(-c3ccccc3F)cc2c1 | 3 | 1.21 | 
3 | Cn1c(-c2ccc(Cl)cc2)cc2cc(CCC(=O)O)ccc21 |  | > 10 | 
4 | Cn1c(-c2cccc(Cl)c2)cc2cc(CCC(=O)O)ccc21 |  | > 10 | 
5 | Cc1ccccc1-c1cc2cc(CCC(=O)O)ccc2[nH]1 | 4 | 0.447 | 
6 | O=C(O)CCc1ccc2[nH]c(-c3ccccc3Br)cc2c1 | 4 | 0.0094 | CLH [3]: 10.4 µL/min; fold change (FC) [4]: 1.6; CLH [5]: 7.1 µL/min
7 | O=C(O)CCc1ccc2[nH]c(-c3ccccc3)cc2c1 | 14 | > 25 | Activity [4]: inactive
8 | Cc1cccc(-c2cc3cc(CCC(=O)O)ccc3[nH]2)c1 | 8 | > 25 | 
9 | Cc1ccc(-c2cc3cc(CCC(=O)O)ccc3[nH]2)cc1 | 4 | > 25 | 
10 | CC(C)c1ccccc1-c1cc2cc(CCC(=O)O)ccc2[nH]1 | 2 | > 25 | 
11 | O=C(O)CCc1ccc2[nH]c(-c3ccccc3C(F)(F)F)cc2c1 | 8 | 1.31 | 
12 | O=C(O)CCc1ccc2[nH]c(-c3cccc(Cl)c3)cc2c1 | 101 | 0.0378 | CLH [3]: 11.3 µL/min; fold change (FC) [4]: 1.7; EC50 [6]: 2.4 µM; CLH [5]: 4.3 µL/min
13 | COc1ccccc1-c1cc2cc(CCC(=O)O)ccc2[nH]1 | 0 | > 25 | 
14 | O=C(O)CCc1ccc2[nH]c(-c3cccc(Br)c3)cc2c1 | 56 | 1.8 | EC50 [6]: 236 µM
15 | COc1cccc(-c2cc3cc(CCC(=O)O)ccc3[nH]2)c1 | 5 | > 25 | 
16 | Cc1ncccc1-c1cc2cc(CCC(=O)O)ccc2[nH]1 | 64 | > 25 | EC50 [6]: 56.9 µM
17 | Cn1c(-c2ccccc2Br)cc2cc(CCC(=O)O)ccc21 |  | > 10 | 
18 | O=C(O)CCc1ccc2[nH]c(-c3ccccc3OC(F)(F)F)cc2c1 | 2 | 1.02 | 
19 | Cc1cc(OCCCS(C)(=O)=O)cc(C)c1-c1cccc(COc2ccc3c(c2)OC[C@H]3CC(=O)O)c1 |  |  | fold change (FC) [4]: 1.7
20 | O=C(O)CCc1ccc2[nH]c(-c3ccccc3Cl)cc2c1 | 1 | 0.0546 to 0.0586 | CLH [3]: 14.3 µL/min; fold change (FC) [4]: 1.4; CLH [5]: 9.2 µL/min
21 | COc1ccc(-c2cc3cc(CCC(=O)O)ccc3[nH]2)cc1 | 5 | > 25 | 
22 | O=C(O)CCc1ccc(NCc2cccc(Oc3ccccc3)c2)cc1 [GW9508] |  | 0.05 | 
23 | O=C(O)CCc1ccc2[nH]c(-c3ccc(Cl)cc3)cc2c1 | 1 | 0.778 | 
